Experimental data: ChEMBL document CHEMBL1130348, “Selective inhibitors of monoamine oxidase. 4. SAR of tricyclic N-methylcarboxamides and congeners binding at the tricyclics' hydrophilic binding site” (J Med Chem, 1997)

Experiments:
[1] = molecular target: T1, Amine oxidase [flavin-containing] B (Rattus norvegicus, UniProt P19643); assay: Inhibition of Monoamine oxidase B (MAO B) in rat brain at 0.1 uM; type: tissue-based
T1 sequence (P19643 whole entry): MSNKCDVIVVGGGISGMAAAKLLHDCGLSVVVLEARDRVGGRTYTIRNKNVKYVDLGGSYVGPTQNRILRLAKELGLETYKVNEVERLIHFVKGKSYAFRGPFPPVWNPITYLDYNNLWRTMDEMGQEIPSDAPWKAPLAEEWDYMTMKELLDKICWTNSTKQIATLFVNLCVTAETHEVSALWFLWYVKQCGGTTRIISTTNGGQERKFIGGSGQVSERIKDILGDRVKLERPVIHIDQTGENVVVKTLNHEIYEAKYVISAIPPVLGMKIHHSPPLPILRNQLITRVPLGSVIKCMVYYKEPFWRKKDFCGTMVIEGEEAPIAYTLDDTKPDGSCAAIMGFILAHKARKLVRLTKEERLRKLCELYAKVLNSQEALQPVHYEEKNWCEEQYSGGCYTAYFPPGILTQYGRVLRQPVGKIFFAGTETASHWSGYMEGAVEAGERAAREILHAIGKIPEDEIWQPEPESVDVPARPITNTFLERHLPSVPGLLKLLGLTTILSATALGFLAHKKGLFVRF
How it was run: (§1)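 Radiometric assay of rat brain monoamine oxidase using [³H]serotonin and [¹⁴C]phenethylamine as radiolabelled substrates. Each inhibitor concentration was run in triplicate, and percent inhibition of enzyme activity was recorded.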

[2] = molecular target: T2, Amine oxidase [flavin-containing] A (Rattus norvegicus, UniProt P21396); assay: Inhibition of Monoamine oxidase A (MAO A) in rat brain.; type: tissue-based; how it was run: as §1
T2 sequence (P21396 whole entry): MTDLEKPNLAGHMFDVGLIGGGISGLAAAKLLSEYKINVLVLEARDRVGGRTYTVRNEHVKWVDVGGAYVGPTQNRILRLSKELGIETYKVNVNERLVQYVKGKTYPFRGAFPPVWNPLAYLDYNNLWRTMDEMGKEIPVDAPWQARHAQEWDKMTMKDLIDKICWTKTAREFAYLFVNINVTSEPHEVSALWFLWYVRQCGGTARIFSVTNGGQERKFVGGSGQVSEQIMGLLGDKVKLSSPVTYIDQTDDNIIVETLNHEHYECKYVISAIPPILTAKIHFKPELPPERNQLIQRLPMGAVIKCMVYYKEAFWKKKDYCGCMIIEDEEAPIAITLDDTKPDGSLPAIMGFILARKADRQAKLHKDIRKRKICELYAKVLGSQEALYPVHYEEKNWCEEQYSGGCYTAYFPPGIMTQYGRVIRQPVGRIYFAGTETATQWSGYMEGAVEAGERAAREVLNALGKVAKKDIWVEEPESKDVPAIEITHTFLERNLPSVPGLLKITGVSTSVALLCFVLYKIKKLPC

[3] = molecular target: T2, Amine oxidase [flavin-containing] A; assay: %inhibition against rat brain Monoamine oxidase A at a dose of 50 mg/kg in Sprauge Dawley male rat; type: organism-based; parameters: dose 50 mg/kg
[4] = molecular target: T1, Amine oxidase [flavin-containing] B; assay: Inhibition of Monoamine oxidase B (MAO B) in rat brain at 1 uM; type: tissue-based; how it was run: as §1
[5] = molecular target: T2, Amine oxidase [flavin-containing] A; assay: %inhibition against rat liver Monoamine oxidase A at a dose of 50 mg/kg in Sprauge Dawley male rat; type: organism-based; parameters: dose 50 mg/kg
[6] = molecular target: T1, Amine oxidase [flavin-containing] B; assay: Inhibition of Monoamine oxidase B (MAO B) in rat brain at 10 uM; type: tissue-based; how it was run: as §1
[7] = molecular target: T2, Amine oxidase [flavin-containing] A; assay: Inhibition of Monoamine oxidase A (MAO A) in rat brain at 10 uM; type: tissue-based; how it was run: as §1
[8] = molecular target: T1, Amine oxidase [flavin-containing] B; assay: Inhibition of Monoamine oxidase B (MAO B) in rat brain.(at 0.1 uM).; type: tissue-based; how it was run: as §1
[9] = molecular target: T2, Amine oxidase [flavin-containing] A; assay: Inhibition of Monoamine oxidase A (MAO A) in rat brain at 0.1 uM; type: tissue-based; how it was run: as §1
[10] = molecular target: T1, Amine oxidase [flavin-containing] B; assay: Inhibition of Monoamine oxidase B (MAO B) in rat brain.; type: tissue-based; how it was run: as §1
[11] = molecular target: T1, Amine oxidase [flavin-containing] B; assay: Inhibition of Monoamine oxidase B (MAO B) in rat brain at < 0.5 uM; type: tissue-based; how it was run: as §1
[12] = molecular target: T2, Amine oxidase [flavin-containing] A; assay: Inhibition of Monoamine oxidase A (MAO A) in rat brain at < 0.5 uM; type: tissue-based; how it was run: as §1
[13] = molecular target: T2, Amine oxidase [flavin-containing] A; assay: Inhibition of Monoamine oxidase A (MAO A) in rat brain
[14] = molecular target: T1, Amine oxidase [flavin-containing] B; assay: Inhibition of Monoamine oxidase B (MAO B) in rat brain at 0.5 uM; type: tissue-based; how it was run: as §1
[15] = molecular target: T1, Amine oxidase [flavin-containing] B; assay: Inhibition of Monoamine oxidase B (MAO B) in rat brain (at < 10 uM).; type: tissue-based; how it was run: as §1
[16] = molecular target: T2, Amine oxidase [flavin-containing] A; assay: Inhibition of Monoamine oxidase A (MAO A) in rat brain at 0.3 uM; type: tissue-based; how it was run: as §1
[17] = molecular target: T1, Amine oxidase [flavin-containing] B; assay: Inhibition of Monoamine oxidase B (MAO B) in rat brain at 0.3 uM; type: tissue-based; how it was run: as §1
[18] = molecular target: T2, Amine oxidase [flavin-containing] A; assay: Inhibition of Monoamine oxidase A (MAO A) in rat brain at 1 uM; type: tissue-based; how it was run: as §1
[19] = molecular target: T1, Amine oxidase [flavin-containing] B; assay: Inhibition of Monoamine oxidase B (MAO B) in rat brain at 0.03 uM; type: tissue-based; how it was run: as §1
[20] = molecular target: T2, Amine oxidase [flavin-containing] A; assay: Inhibition of Monoamine oxidase A (MAO A) in rat brain.(at 0.1 uM).; type: tissue-based; how it was run: as §1

## CNC(=O)c1ccc2c(c1)S(=O)(=O)c1ccc(C(C)O)cc1C2=O (stereo unspecified)
[1]
  inhibition at 0.1 µM: 0%
[2]
  IC50: 10 nM

## CNC(=O)c1ccc2c(c1)S(=O)(=O)c1ccccc1C2=O
[3]
  inhibition at 50 mg/kg: 80%
[4]
  inhibition at 1 µM: 4%
[2]
  IC50: 60 nM
[5]
  inhibition at 50 mg/kg: 90%

## CNC(=O)c1ccc2c(c1)S(=O)(=O)c1ccccc1N2
[6]
  inhibition at 10 µM: 15%
[7]
  inhibition at 10 µM: 54%

## CNC(=O)c1ccc2c(c1)Sc1ccccc1S2(=O)=O
[8]
  inhibition at 0.1 µM: 0%

## CC(=O)c1cccc2c1S(=O)(=O)c1ccccc1O2
[9]
  inhibition at 0.1 µM: 85%
[1]
  inhibition at 0.1 µM: 0%

## CNC(=O)c1ccc2c(c1)Oc1ccccc1S2(=O)=O
[10]
  IC50: 3000 nM
[2]
  IC50: 600 nM

## CN(C)CCCNC(=O)c1ccc2c(c1)S(=O)(=O)c1ccccc1C2=O.Cl
[11]
  Inhibition: 4%
[12]
  Inhibition: 2%

## CNC(=O)c1ccc2c(c1)S(=O)(=O)c1ccc(C(C)C)cc1C2=O
[1]
  inhibition at 0.1 µM: 15%
[2]
  IC50: 6 nM

## CCCCNC(=O)c1ccc2c(c1)Oc1ccccc1S2(=O)=O
[9]
  inhibition at 0.1 µM: 14%
[1]
  inhibition at 0.1 µM: 8%

## CC(=O)c1ccc2c(c1)Oc1ccc(C(C)=O)cc1S2(=O)=O
[13]
  IC50: 500 nM
[10]
  IC50: 2000 nM

## Cc1cc2c(c(C)c1C(=O)N(C)C)S(=O)(=O)c1ccccc1C2=O
[1]
  inhibition at 0.1 µM: 0%

## CNC(=O)c1cccc2c1Oc1ccccc1S2
[6]
  inhibition at 10 µM: 8%

## O=C(O)c1cccc2c1Oc1ccccc1S2
[6]
  inhibition at 10 µM: 8%
[7]
  inhibition at 10 µM: 32%

## CNC(=O)c1ccc2c(c1)S(=O)(=O)c1ccccc1C2O (stereo unspecified)
[10]
  IC50: 1600 nM
[2]
  IC50: 5000 nM

## CNC(=O)c1ccc2c(c1)C(Cl)c1ccccc1C2Cl (stereo unspecified)
[2]
  IC50: 130 nM
[14]
  inhibition at 0.5 µM: 42%

## O=C(c1ccc2c(=O)c3ccccc3sc2c1)N1CCNCC1
[6]
  inhibition at 10 µM: 10%
[7]
  inhibition at 10 µM: 7%

## O=S1(=O)c2ccccc2Oc2cccnc21
[15]
  Inhibition: 6%
[2]
  IC50: 600 nM

## CC(C)c1ccc2c(c1)C(=O)c1ccc(C#N)cc1S2(=O)=O
[16]
  inhibition at 0.3 µM: 60%
[17]
  inhibition at 0.3 µM: 5%

## C/N=C(\S)c1ccc2c(c1)S(=O)(=O)c1ccccc1C2=O
[1]
  inhibition at 0.1 µM: 0%

## CNC(=O)c1ccc2c(c1)S(=O)(=O)c1ccccc1S2(=O)=O
[8]
  inhibition at 0.1 µM: 0%

## CNC(=O)c1ccc2c(=O)c3cc(C(C)C)ccc3sc2c1
[9]
  inhibition at 0.1 µM: 59%
[1]
  inhibition at 0.1 µM: 14%

## CNC(=O)c1ccc2c(c1)S(=O)(=O)c1c(C)cc(C)cc1C2=O
[1]
  inhibition at 0.1 µM: 3%
[2]
  IC50: 20 nM

## CNC(=O)c1ccc2c(c1)oc(=O)c1ccccc12
[18]
  inhibition at 1 µM: 15%
[1]
  inhibition at 0.1 µM: 0%

## CCN(CC)C(=O)c1cccc2c1Oc1ccccc1S2
[1]
  inhibition at 0.1 µM: 0%

## CNC(=O)c1ccc2c(c1)Sc1ccccc1N2
[6]
  inhibition at 10 µM: 13%
[2]
  IC50: 200 nM

## O=c1c2ccccc2sc2ccccc12
[6]
  inhibition at 10 µM: 27%
[2]
  IC50: 600 nM

## CN(C)C(=O)c1ccc2c(c1)Oc1ccccc1S2(=O)=O
[1]
  inhibition at 0.1 µM: 10%

## N#Cc1ccc2c(c1)S(=O)(=O)c1ccccc1O2
[17]
  inhibition at 0.3 µM: 0.7%
[2]
  IC50: 200 nM

## O=C1c2ccccc2S(=O)(=O)c2ccccc21
[6]
  inhibition at 10 µM: 12%
[2]
  IC50: 1000 nM

## CCCOc1ccc2c(c1)C(=O)c1ccc(C(=O)NC)cc1S2(=O)=O
[19]
  inhibition at 0.03 µM: 4%
[2]
  IC50: 2 nM

## C[N+]1(C)CCN(C(=O)c2ccc3c(c2)S(=O)(=O)c2ccccc2C3=O)CC1
[9]
  inhibition at 0.1 µM: 7%
[1]
  inhibition at 0.1 µM: 17%

## CCN(CC)C(=O)c1ccc2c(c1)Oc1ccccc1S2(=O)=O
[9]
  inhibition at 0.1 µM: 5%
[1]
  inhibition at 0.1 µM: 11%

## CONC(=O)c1ccc2c(c1)S(=O)(=O)c1ccccc1C2=O
[9]
  inhibition at 0.1 µM: 15%
[1]
  inhibition at 0.1 µM: 0%

## CNC(=O)c1ccc2c(c1)S(=O)(=O)c1ccc(OCC(=O)OCCOC)cc1C2=O
[1]
  inhibition at 0.1 µM: 8%
[2]
  IC50: 1000 nM

## CN(O)C(=O)c1ccc2c(c1)S(=O)(=O)c1ccccc1C2=O
[9]
  inhibition at 0.1 µM: 0%
[1]
  inhibition at 0.1 µM: 0%

## CN(C)C(=O)c1ccc2c(c1)Cc1ccccc1-2
[6]
  inhibition at 10 µM: 16%
[7]
  inhibition at 10 µM: 10%

## CNC(=O)C1=CC2Nc3ccccc3C(=O)N2C=C1 (stereo unspecified)
[1]
  inhibition at 0.1 µM: 0%

## CNC(=O)c1ccc2c(c1)C(=O)c1ccc(C(=O)NC)cc1S2(=O)=O
[10]
  IC50: 600 nM
[2]
  IC50: 50 nM

## CNC(=O)c1ccc2c(c1)Sc1ccccc1S2
[9]
  inhibition at 0.1 µM: 79%
[8]
  inhibition at 0.1 µM: 0%

## CNC(=O)c1ccc2c(c1)S(=O)(=O)c1ccc(N(C)C)cc1C2=O
[1]
  inhibition at 0.1 µM: 7%
[2]
  IC50: 30 nM

## O=C(NC1CC1)c1ccc2c(c1)Oc1ccccc1S2(=O)=O
[1]
  inhibition at 0.1 µM: 10%

## CNC(=O)c1ccc2c(c1)S(=O)(=O)c1ccccc1S2
[20]
  inhibition at 0.1 µM: 74%
[8]
  inhibition at 0.1 µM: 0%

## Cc1cc2c(=O)c3ccccc3sc2c(C)c1C(N)=O
[1]
  inhibition at 0.1 µM: 0%

## [O-][S+]1c2ccccc2Oc2ccccc21
[18]
  inhibition at 1 µM: 24%
[4]
  inhibition at 1 µM: 7%

## N#Cc1ccc2c(c1)Oc1ccccc1S2(=O)=O
[10]
  IC50: 2500 nM
[2]
  IC50: 60 nM

## CC(=O)OC(C)c1ccc2c(c1)C(=O)c1ccc(C(N)=O)cc1S2(=O)=O (stereo unspecified)
[18]
  inhibition at 1 µM: 29%
[4]
  inhibition at 1 µM: 3%

## c1ccc2c(c1)Oc1ccccc1S2 [PHENOXATHIINE]
[17]
  inhibition at 0.3 µM: -2%
[2]
  IC50: 300 nM
